Source: ChEMBL document CHEMBL5233277, “Oxidative Metabolism as a Modulator of Kratom's Biological Actions” (J Med Chem, 2021)
Active and inactive are the calls of the source. The calls are words filed in the database; no cut-off is given here.

How the values were obtained:
Mus musculus [1] = assay: Potency index, ratio of morphine ED50 to test compound ED50 for antinociceptive activity in po dosed 129Sv6 mouse model assessed as peak effect measured at 15 mins by radiant heat tail flick assay; format: functional; settings: 0.25 h
[2] = Drug concentration in C57BL/6J mouse plasma at 1 mg/kg, sc measured after 20 mins by LC-MS/MS analysis; format: ADME, organism-based
Mus musculus [3] = assay: Antinociceptive activity in po dosed C57BL/6J mouse model assessed as peak effect measured at 20 mins by radiant heat tail flick assay; format: functional
Mus musculus [4] = assay: Potency index, ratio of morphine ED50 to test compound ED50 for antinociceptive activity in po dosed C57BL/6J mouse model assessed as peak effect measured at 20 mins by radiant heat tail flick assay; format: functional
[5] = Drug concentration in C57BL/6J mouse brain at 1 mg/kg, sc measured after 20 mins by LC-MS/MS analysis; format: ADME, organism-based; settings: read-out: Ct
[6] = Toxicity in C57BL/6J mouse assessed as hyperlocomotion at 1 mg/kg, sc measured after 20 mins; format: organism-based; settings: in vivo
Mus musculus [7] = assay: Antinociceptive activity in sc dosed 129Sv6 mouse model assessed as peak effect measured at 15 mins by radiant heat tail flick assay; format: functional; settings: 129Sv6, 0.25 h
[8] = biological target: Mu-type opioid receptor (Mus musculus) (UniProt P42866); assay: Agonist activity at mouse MOR expressed in CHO cell membranes assessed as stimulation of [35S]-GTPgammaS binding by measuring maximal efficacy incubated for 60 mins by scintillation spectroscopy analysis relative DAMGO; settings: Membrane, filed as agonist
Procedure, shortened: (§1)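 CHO cell membranes stably expressing cloned mouse opioid receptors; agonist-stimulated [35S]GTPγS binding. […] Three independent experiments, each in triplicate.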

[9] = biological target: Kappa-type opioid receptor (Mus musculus) (UniProt P33534); assay: (§2) Agonist activity at mouse KOR expressed in CHO cell membranes assessed as stimulation of [35S]-GTPgammaS binding incubated for 60 mins by scintillation spectroscopy analysis; settings: Membrane
Procedure, shortened: (§3)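 CHO cell membranes stably expressing cloned mouse opioid receptors; agonist-stimulated [35S]GTPγS binding. Three independent experiments, each in triplicate.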

[10] = biological target: T1, Delta-type opioid receptor (Mus musculus, UniProt P32300); assay: Displacement of [125]IBNtxA from mouse DOR stably expressed in CHO cell membranes incubated for 90 mins; parameters: species or system Membrane
Procedure, shortened: (§4)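 MOR: 50 mM potassium phosphate with 5 mM MgSO4, 20 μg/mL protein. KOR and DOR: 50 mM potassium phosphate pH 7.0, 40 μg/mL protein. 25 °C, 90 min; glass-fiber filtration; levallorphan 8 μM defines nonspecific binding. Ki from IC50; at least three replicates.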

Mu-type opioid receptor [11] = biological target: T2, Mu-type opioid receptor (Mus musculus, UniProt P42866); assay: Displacement of [125]IBNtxA from mouse MOR stably expressed in CHO cell membranes incubated for 90 mins; parameters: species or system Membrane; procedure, shortened: as §4
[12] = biological target: T3, Kappa-type opioid receptor (Mus musculus, UniProt P33534); assay: Displacement of [125]IBNtxA from mouse KOR stably expressed in CHO cell membranes incubated for 90 mins; parameters: species or system Membrane; procedure, shortened: as §4
Mus musculus [13] = species: Mus musculus; assay: animal or person; settings: 129Sv6, 0.5 h
Mus musculus [14] = species: Mus musculus; assay: animal or person; settings: 129Sv6, po, 1 h
Mus musculus [15] = species: Mus musculus; assay: animal or person; settings: C57BL/6J, po, 0.5 h
[16] = biological target: Kappa-type opioid receptor (Mus musculus) (UniProt P33534); assay: Agonist activity at mouse KOR expressed in CHO cell membranes assessed as stimulation of [35S]-GTPgammaS binding by measuring maximal efficacy incubated for 60 mins by scintillation spectroscopy analysis relative to U50,488H; settings: Membrane, filed as agonist; procedure, shortened: as §1
[17] = biological target: Mu-type opioid receptor (Mus musculus) (UniProt P42866); assay: Partial agonist activity at mouse MOR expressed in CHO cell membranes assessed as stimulation of [35S]-GTPgammaS binding by measuring maximal efficacy incubated for 60 mins by scintillation spectroscopy analysis relative DAMGO; settings: Membrane, filed as partial agonist
Procedure, shortened: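 Membranes from CHO cells stably expressing mouse MOR were used in an agonist-stimulated [35S]GTPγS binding assay. […] Data are from three independent experiments, each run in triplicate.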

[18] = biological target: Delta-type opioid receptor (Mus musculus) (UniProt P32300); assay: (§5) Antagonist activity at mouse DOR expressed in CHO cell membranes assessed as inhibition of DPDPE induced [35S]-GTPgammaS binding incubated for 60 mins by scintillation spectroscopy analysis; settings: Membrane
[19] = biological target: T3, Kappa-type opioid receptor; assay: as §2; parameters: species or system Membrane; procedure, shortened: as §3
Mu-type opioid receptor [20] = biological target: T2, Mu-type opioid receptor; assay: Agonist activity at mouse MOR expressed in CHO cell membranes assessed as stimulation of [35S]-GTPgammaS binding incubated for 60 mins by scintillation spectroscopy analysis; parameters: species or system Membrane; procedure, shortened: as §3
[21] = biological target: Mu-type opioid receptor (Mus musculus) (UniProt P42866); assay: Potency index, ratio of mitragynine Ki to test compound Ki for displacement of [125]IBNtxA from mouse MOR stably expressed in CHO cell membranes incubated for 90 mins; settings: Membrane
[22] = Toxicity in C57BL/6J mouse assessed as conditioned place preference at 1 mg/kg, sc; format: organism-based; settings: in vivo
Procedure, shortened: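 C57BL/6J mice (n = 18–24) were habituated to a two-compartment apparatus for 3 h per day over 2 days, then given a 20 min pre-conditioning baseline test. Conditioning used 20 min sessions with drug at 1 mg/kg/d sc or saline. On test day mice explored freely for 20 min, and a difference score was calculated.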

[23] = biological target: Mu-type opioid receptor (Mus musculus) (UniProt P42866); assay: Potency index, ratio of mitragynine EC50 to test compound EC50 for agonist activity at mouse MOR expressed in CHO cell membranes assessed as stimulation of [35S]-GTPgammaS binding incubated for 60 mins by scintillation spectroscopy analysis; settings: Membrane
[24] = biological target: T1, Delta-type opioid receptor; assay: as §5; parameters: species or system Membrane
[25] = Drug concentration in C57BL/6J mouse plasma at 30 mg/kg, po measured after 24 hrs by LC-MS/MS analysis; format: ADME, organism-based; settings: in vivo, BLD = below limit of detection
[26] = Toxicity in sc dosed 129Sv6 mouse assessed as lethality; format: organism-based; settings: in vivo
Procedure, shortened: (§6)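 Groups of mice (n = 6 per dose) received graded subcutaneous doses in DMSO/solutol/saline (1:1:8) and were scored for lethality. […] Strains were 129Sv6 for line 3 and CD1 for […], both purchased from Jackson Laboratories.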

[27] = Drug concentration in C57BL/6J mouse brain at 30 mg/kg, po measured after 24 hrs by LC-MS/MS analysis; format: ADME, organism-based; settings: in vivo, BLD = below limit of detection
[28] = Toxicity in C57BL/6J mouse at 50 mg/kg, sc in presence of naltrindole; format: organism-based; settings: in vivo
[29] = Toxicity in MOR knock out C57BL/6J mouse at 50 mg/kg, sc in presence of norbinaltorphimine; format: organism-based; settings: in vivo
[30] = Toxicity in sc dosed CD1 mouse assessed as lethality; format: organism-based; settings: in vivo; procedure, shortened: as §6
Mus musculus [31] = species: Mus musculus; assay: Antinociceptive activity in mouse; format: functional, organism-based
[32] = Toxicity in sc dosed C57BL/6J mouse assessed as lethality at 50 mg/kg, sc; format: organism-based; settings: in vivo, read-out: Activity
Procedure, shortened: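 Opioid-naïve C57BL/6J mice (n = 4) were given a single 50 mg/kg subcutaneous dose in DMSO/solutol/saline (1:1:8) and observed for lethality, reported as percent of animals dying.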

[33] = Toxicity in 129Sv6 mouse assessed as fatality at 10 ug, IT; settings: in vivo, other, dose 10 µg
[34] = Toxicity in MOR knock out C57BL/6J mouse at 50 mg/kg, sc in presence of naltrindole; format: organism-based; settings: in vivo
[35] = Toxicity in CD1 mouse assessed as fatality at 10 ug, IT; settings: in vivo, other, dose 10 µg
[36] = Toxicity in C57BL/6J mouse at 50 mg/kg, sc in presence of norbinaltorphimine; format: organism-based; settings: in vivo

T3 sequence (P33534 whole entry): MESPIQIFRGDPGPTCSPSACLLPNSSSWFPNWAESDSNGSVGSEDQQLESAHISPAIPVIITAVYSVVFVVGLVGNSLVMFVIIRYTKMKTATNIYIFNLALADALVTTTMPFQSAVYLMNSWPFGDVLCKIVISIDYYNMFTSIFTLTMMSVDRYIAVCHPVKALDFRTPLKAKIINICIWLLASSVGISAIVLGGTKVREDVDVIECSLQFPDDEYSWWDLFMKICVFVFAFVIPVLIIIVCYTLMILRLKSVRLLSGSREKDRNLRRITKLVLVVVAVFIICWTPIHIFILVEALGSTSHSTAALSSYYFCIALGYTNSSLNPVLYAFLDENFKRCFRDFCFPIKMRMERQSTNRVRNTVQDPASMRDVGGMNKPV
Sequence of Kappa-type opioid receptor (Mus musculus) (P33534 whole entry): as above
T1 sequence (P32300 whole entry): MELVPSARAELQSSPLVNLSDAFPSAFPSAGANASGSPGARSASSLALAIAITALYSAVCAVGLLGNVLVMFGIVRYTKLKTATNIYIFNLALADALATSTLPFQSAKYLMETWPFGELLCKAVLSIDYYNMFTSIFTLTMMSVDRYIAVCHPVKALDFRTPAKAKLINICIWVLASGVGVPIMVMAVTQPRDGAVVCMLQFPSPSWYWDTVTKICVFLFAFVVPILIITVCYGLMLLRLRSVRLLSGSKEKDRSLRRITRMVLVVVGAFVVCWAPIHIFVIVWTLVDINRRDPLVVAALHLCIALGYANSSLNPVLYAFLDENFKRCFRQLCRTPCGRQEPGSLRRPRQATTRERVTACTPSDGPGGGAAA
Sequence of Mu-type opioid receptor (Mus musculus) (P42866 whole entry): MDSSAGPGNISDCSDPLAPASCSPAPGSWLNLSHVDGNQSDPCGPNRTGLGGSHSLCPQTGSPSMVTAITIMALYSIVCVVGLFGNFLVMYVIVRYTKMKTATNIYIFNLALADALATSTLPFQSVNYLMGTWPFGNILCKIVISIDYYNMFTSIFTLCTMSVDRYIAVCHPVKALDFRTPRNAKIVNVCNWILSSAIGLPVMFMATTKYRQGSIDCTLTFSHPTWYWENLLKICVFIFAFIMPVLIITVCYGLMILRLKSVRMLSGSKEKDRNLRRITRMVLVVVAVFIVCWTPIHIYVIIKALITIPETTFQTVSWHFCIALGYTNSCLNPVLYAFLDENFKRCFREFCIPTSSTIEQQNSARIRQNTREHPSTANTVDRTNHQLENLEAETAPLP
T2 sequence (P42866 whole entry): as above
Sequence of Delta-type opioid receptor (Mus musculus) (P32300 whole entry): as the sequence (P32300 whole entry) above

| SMILES | ED50 (Mus musculus [7]) | Emax [8] | Ki [10] | Ki (Mu-type opioid receptor [11]) | Ki [12] | Emax [16] | EC50 [19] | EC50 (Mu-type opioid receptor [20]) | further results |
| --- | --- | --- | --- | --- | --- | --- | --- | --- | --- |
| CO/C=C(/C(=O)OC)[C@@H]1CCN2CC[C@]3(Nc4cccc(OC)c4C3=O)[C@@H]2C1 | 0.3 mg/kg |  |  |  |  |  |  |  | Ratio ED50 (Mus musculus [1]): 2; concentration at 20 min [2]: 410 nM; ED50 (Mus musculus [3]): 0.26 mg/kg; Ratio ED50 (Mus musculus [4]): 2; concentration at 20 min [5]: 70 nM; Activity [6]: Non-Toxic |
| CC[C@H]1CN2CCc3c([nH]c4cccc(OC)c34)[C@@H]2C[C@@H]1/C(=C\OC)C(=O)OC |  | 43% |  |  |  |  |  |  | Activity [9]: inactive |
| CC[C@@H]1C[N+]2([O-])CCc3c([nH]c4cccc(OC)c34)[C@@H]2C[C@@H]1/C(=C\OC)C(=O)OC (stereo not given in full) |  |  | 4.14 µM | 6.9 µM | 7.18 µM |  |  |  |  |
| CN1CC[C@]23c4c5ccc(O)c4O[C@H]2[C@@H](O)C=C[C@H]3[C@H]1C5 [MORPHINE] | 0.68 mg/kg |  |  |  |  |  |  |  | ED50 (Mus musculus [13]): 0.7 mg/kg; ED50 (Mus musculus [14]): 3.3 mg/kg; ED50 (Mus musculus [15]): 4.73 mg/kg |
| CC[C@@H]1CN2CCc3c([nH]c4cccc(OC)c34)[C@H]2C[C@@H]1/C(=C\OC)C(=O)OC | > 100 mg/kg |  |  |  |  | 58% |  |  | Emax [17]: 45% |
| CC[C@@H]1CN2CCc3c([nH]c4cccc(O[C@@H]5O[C@H](C(=O)O)[C@@H](O)[C@H](O)[C@H]5O)c34)[C@@H]2C[C@@H]1/C(=C\OC)C(=O)OC | > 30 mg/kg | 102% | 3.24 µM | 1.67 µM | 1.27 µM | 98% | 1.14 µM | 5.78 µM | inhibition [18]: inactive |
| CC[C@@H]1CN2CCc3c([nH]c4cccc(O)c34)[C@@H]2C[C@@H]1/C(=C\OC)C(=O)OC | > 100 mg/kg | 62% | 1.88 µM | 0.216 µM | 1.18 µM | 87% | 0.858 µM |  | inhibition [18]: inactive |
| CC[C@@H]1CN2CC[C@@]3(O)C(=Nc4cccc(OC)c43)[C@@H]2C[C@@H]1/C(=C\OC)C(=O)OC | 0.2 mg/kg |  |  |  |  |  |  |  | Ratio ED50 (Mus musculus [1]): 3; Ratio Ki [21]: 6; concentration at 20 min [2]: 270 nM; ED50 (Mus musculus [3]): 0.3 mg/kg; Activity [22]: Toxic; Ratio EC50 [23]: 4; Ratio ED50 (Mus musculus [4]): 3; concentration at 20 min [5]: 450 nM; Activity [6]: Non-Toxic |
| C=C[C@H]1CN2CCc3c([nH]c4cccc(OC)c34)[C@@H]2C[C@@H]1/C(=C\OC)C(=O)OC | > 100 mg/kg | 54% | 3.39 µM | 0.666 µM | 0.883 µM | 57% | 3.59 µM | 9.38 µM | IC50 [24]: > 10 µM |
| CC[C@@H]1C[N+]2=C(C[C@@H]1/C(=C\OC)C(=O)OC)c1[nH]c3cccc(OC)c3c1CC2 | > 100 mg/kg |  | 0.0491 µM | 0.0341 µM | 0.125 µM | 64% | 0.166 µM | 0.0675 µM | Cp [25]: Bld; LD50 [26]: 48.4 mg/kg; Ct [27]: Bld; IC50 [24]: 1.1 µM; Activity [28]: Toxic; Activity [29]: Toxic; LD50 [30]: 74 mg/kg; Activity (Mus musculus [31]): inactive; mortality [32]: 100%; Activity [33]: Toxic; Activity [34]: Toxic; Activity [35]: Toxic; Activity [36]: Toxic |
